Measured values as given in publication PMC3357394 (Organic & biomolecular chemistry, 2011).

Legend:
recombinant CD38 = biological target: T1, recombinant CD38 (Homo sapiens, UniProt P28907); assay: Inhibition of the NADase; type: biochemical; settings: for inhibitory activity against CD38 NADase (in words): recombinant CD38
T1 sequence (P28907 45-300): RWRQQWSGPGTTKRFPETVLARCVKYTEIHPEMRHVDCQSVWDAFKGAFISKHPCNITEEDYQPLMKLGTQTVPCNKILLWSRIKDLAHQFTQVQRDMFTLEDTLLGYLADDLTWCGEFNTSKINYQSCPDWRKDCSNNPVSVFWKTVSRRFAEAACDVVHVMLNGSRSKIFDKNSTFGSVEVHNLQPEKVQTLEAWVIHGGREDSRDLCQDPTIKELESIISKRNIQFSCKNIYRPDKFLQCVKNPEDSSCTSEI

[1] = system: phenylephrine-induced contraction in rat aortic ring preparations with intact endothelium; settings: Phe (1 μM)-contracted endothelium-intact rat aortic rings, 30-300 μM
Method in brief: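 Endothelium-intact 3 mm thoracic aortic rings from male Sprague-Dawley rats (250–300 g) were held isometrically at 15 mN in Krebs solution (37°, 95% O2-5% CO2, pH≈7.4) and checked with 0.3 μM Phe then 1 μM ACh. After 60 min equilibration, rings were precontracted with 1 μM Phe and given cumulative water-dissolved test compound (30–300 μM). pD2 came from nonlinear fits of individual curves; mean±SEM, 3–5 rats/group.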

[2] = biological target: NAD+ glycohydrolase activity of CD38; settings: competitive inhibitor of NAD+ glycohydrolase activity of CD38; cited from earlier work
CD38 = settings: inhibitors of CD38; cited from earlier work
PC12 cells = settings: cited from earlier work

Row | SMILES | IC50 (recombinant CD38) | inhibitory activity against CD38 NADase (in words) (recombinant CD38) | also measured
1 | NC(=O)c1ccc[n+](COCCOc2ccc(Oc3ccccc3)cc2)c1.[Cl-] [Compound 4, 1-{[2-(4-phenoxy-phenoxy)ethoxy]methyl}-3-(aminocarbonyl)-pyridinium chloride] | 3.42 mM | weak inhibitory activities | vascular relaxing effect (in words) [1]: concentration-dependent relaxation
2 | NC(=O)c1ccc[n+](COCCOc2ccc([N+](=O)[O-])cc2)c1.[Cl-] [Compound 5, 1-{[2-(4-nitro-phenoxy)ethoxy]methyl}-3-(aminocarbonyl)-pyridinium chloride] | 5.65 mM | weak inhibitory activities | 
3 | NC(=O)c1ccc[n+]([C@@H]2C[C@H](COP(=O)([O-])OP(=O)(O)OC[C@H]3O[C@@H](n4cnc5c(N)ncnc54)[C@H](O)[C@@H]3O)[C@@H](O)[C@H]2O)c1 [carba-NAD^+, dinucleotide carbanicotinamide adenine dinucleotide] |  |  | IC50 [2]: ~100 µM
4 | NC(=O)c1ccc[n+]([C@@H]2O[C@H](COP(=O)(O)O)C(O)C2F)c1 (stereo partly drawn) [ara-F NMN] |  |  | Ki (CD38): nano-molar range
5 | COc1ccc(OCCOC[n+]2cccc(C(N)=O)c2)cc1.[Cl-] [Compound 3, 1-{[2-(4-methoxy-phenoxy)ethoxy]methyl}-3-(aminocarbonyl)-pyridinium chloride] | 11.4 mM | weak inhibitory activities | 
6 | NC(=O)c1c[n+](COCCOc2ccc(Oc3ccccc3)cc2)ccc1N.[Cl-] [Compound 14, 1-{[2-(4-phenoxy-phenoxy)ethoxy]methyl}-3-(aminocarbonyl)-4-amino-pyridiniu m chloride] | 4.8 mM | weak inhibitory activities | 
7 | NC(=O)c1ccc[n+](COCCOc2cccc3cccnc23)c1.[Cl-] [Compound 7, 1-{[2-(8′-quinolyloxy)ethoxy]methyl}-3-(aminocarbonyl)-pyridinium chloride] |  | weak inhibitory activities | inhibition of acetylcholine (Ach)-induced Ca2+ increase (in words) (PC12 cells): significantly inhibited
8 | NC(=O)c1ccc2c(ccc[n+]2COCCOc2ccc(Oc3ccccc3)cc2)c1.[Cl-] [Compound 13, 1-{[2-(4-phenoxy-phenoxy)ethoxy]methyl}-6-(aminocarbonyl)-quinolinium chloride] | 2.12 mM | weak inhibitory activities | 
9 | NC(=O)c1ccc[n+](COCCCCOC[n+]2cccc(C(N)=O)c2)c1.[Cl-].[Cl-] [Compound 9, 1,4-dimethoxy-butylene-bis-N,N′-3-(aminocarbonyl)-pyridinium dichloride] |  |  | vascular relaxing effect (in words) [1]: no such vascular relaxing effect
10 | NC(=O)c1ccc[n+](COCCOc2cccc(C(F)(F)F)c2)c1.[Cl-] [Compound 6, 1-{[2-(3-trifluoromethyl-phenoxy)ethoxy]methyl}-3-(aminocarbonyl)-pyridinium chloride] |  | no affinity for CD38 | 
11 | NC(=O)c1ccc[n+](COC/C=C/COc2cccc3cccnc23)c1.[Cl-] [Compound 12, (E)-1-{[4-(8′-quinolyloxy)but-2-enyloxy]methyl}-3-(aminocarbonyl)-pyridinium chloride] |  | weak inhibitory activities | 
